{"data": "Published values pooled from the literature", "note": "Compare with care: the assays were run in different laboratories."}
{"Structure (SMILES)": "CC1(C)C[C@H]2[C@H]1CC[C@]1(C)CCC[C@@]2(n2cc(CNC(N)=O)nn2)C1", "target or system": "HT-29", "test": "cell growth or viability, CCK-8", "setting": "10 µM", "measurement": "inhibition", "result": "< 50%"}
{"Structure (SMILES)": "O=c1c2cc(Cl)ccc2nc(-c2ccccc2)n1N=Cc1c(F)cccc1Cl", "target or system": "LLC-PK1", "test": "cell growth or viability, MTT", "setting": "72 h", "measurement": "IC50", "result": "46.4 µM"}
{"Structure (SMILES)": "Nc1ccc(S(=O)(=O)Nc2ncccn2)cc1", "target or system": "Klebsiella pneumoniae", "test": "microbial growth, well diffusion", "setting": "20 µg/mL", "measurement": "inhibition zone", "result": "2 mm"}
{"Structure (SMILES)": "CC1(C)S[C@@H]2[C@H](NC(=O)[C@H](N)c3ccc(O)cc3)C(=O)N2[C@H]1C(=O)O", "target or system": "Vibrio vulnificus", "test": "microbial growth, broth dilution", "measurement": "MIC90", "result": "3 µM"}
{"Structure (SMILES)": "COc1ccc(C=NNC(=O)CSc2nc3c(C)cccc3c(=O)n2-c2ccccc2)cc1OS(C)(=O)=O", "target or system": "Klebsiella pneumoniae", "test": "microbial growth, well diffusion", "setting": "20 µg/mL", "measurement": "inhibition zone", "result": "2 mm"}
{"Structure (SMILES)": "CN[C@H](CC(C)C)C(=O)N[C@H]1C(=O)N[C@@H](CC(N)=O)C(=O)N[C@H]2C(=O)N[C@H]3C(=O)N[C@H](C(=O)N[C@H](C(=O)O)c4cc(O)cc(O)c4-c4cc3ccc4O)[C@H](O)c3ccc(c(Cl)c3)Oc3cc2cc(c3O[C@@H]2O[C@H](CO)[C@@H](O)[C@H](O)[C@H]2O[C@H]2C[C@](C)(N)[C@H](O)[C@H](C)O2)Oc2ccc(cc2Cl)[C@H]1O", "target or system": "Streptococcus pneumoniae", "test": "microbial growth", "test system": "PRSP", "setting": "clinical isolate", "measurement": "MIC90", "result": "1 µg/mL"}
{"Structure (SMILES)": "COc1cc(C=NNC(=O)CSc2nc3c(C)cccc3c(=O)n2-c2ccccc2)ccc1OS(C)(=O)=O", "target or system": "Klebsiella pneumoniae", "test": "microbial growth, well diffusion", "setting": "20 µg/mL", "measurement": "inhibition zone", "result": "3 mm"}
{"Structure (SMILES)": "C=C[C@]1(C)C[C@@H](OC(=O)CS[C@@H]2C[C@H]3CC[C@@H](C2)N3C)[C@]2(C)[C@H](C)CC[C@]3(CCC(=O)[C@H]32)[C@@H](C)[C@@H]1O", "target or system": "Streptococcus pneumoniae", "test": "microbial growth, agar dilution", "test system": "ATCC49619", "measurement": "MIC", "result": "0.0312 µg/mL"}
{"Structure (SMILES)": "CC1(C)C[C@H]2[C@H]1CC[C@]1(C)CCC[C@@]2(n2cc(-c3ccc(F)cc3)nn2)C1", "target or system": "HT-29", "test": "cell growth or viability, CCK-8", "setting": "10 µM", "measurement": "inhibition", "result": "< 50%"}
{"Structure (SMILES)": "CC[C@H]1OC(=O)[C@H](C)[C@@H](O[C@H]2C[C@@](C)(OC)[C@@H](O)[C@H](C)O2)[C@H](C)[C@@H](O[C@@H]2O[C@H](C)C[C@H](N(C)C)[C@H]2O)[C@](C)(O)C[C@@H](C)/C(=N\\OCOCCOC)[C@H](C)[C@@H](O)[C@]1(C)O", "target or system": "Streptococcus pneumoniae", "test": "microbial growth", "setting": "clinical isolate", "measurement": "MIC90", "result": "4 µg/mL"}
{"Structure (SMILES)": "Cc1nc(Nc2ncc(C(=O)Nc3c(C)cccc3Cl)s2)cc(N2CC[C@H](O)C2)n1", "target or system": "U2932", "test": "cell growth or viability, ATP luminescence", "setting": "10 µM, 72 h", "measurement": "inhibition", "result": "58%"}
{"Structure (SMILES)": "CC(=O)NC[C@H]1CN(c2ccc(N3CCOCC3)c(F)c2)C(=O)O1", "target or system": "Streptococcus pneumoniae", "test": "microbial growth", "test system": "PRSP", "setting": "clinical isolate", "measurement": "MIC90", "result": "2 µg/mL"}
{"Structure (SMILES)": "COc1cc(C=NNC(=O)CSc2nc3ccc(Cl)cc3c(=O)n2-c2ccccc2)ccc1OS(C)(=O)=O", "target or system": "Klebsiella pneumoniae", "test": "microbial growth, well diffusion", "setting": "20 µg/mL", "measurement": "inhibition zone", "result": "2 mm"}
{"Structure (SMILES)": "COc1cccc(C=Nn2c(-c3ccccc3)nc3ccc(Cl)cc3c2=O)c1", "target or system": "LLC-PK1", "test": "cell growth or viability, MTT", "setting": "72 h", "measurement": "IC50", "result": "177 µM"}
{"Structure (SMILES)": "CC1(C)C[C@H]2[C@H]1CC[C@]1(C)CCC[C@@]2(n2cc(C(=O)NC3CCNCC3)nn2)C1", "target or system": "HT-29", "test": "cell growth or viability, CCK-8", "setting": "10 µM", "measurement": "inhibition", "result": "68.1%"}
{"Structure (SMILES)": "CS(=O)(=O)Oc1ccc(C=NNC(=O)CSc2nc3ccc(Cl)cc3c(=O)n2-c2ccccc2)cc1", "target or system": "Klebsiella pneumoniae", "test": "microbial growth, well diffusion", "setting": "20 µg/mL", "measurement": "inhibition zone", "result": "2 mm"}
{"Structure (SMILES)": "CC1(C)C[C@H]2[C@H]1CC[C@]1(C)CCC[C@@]2(NS(=O)(=O)C(C)(C)C)C1", "target or system": "HT-29", "test": "cell growth or viability, CCK-8", "setting": "50 µM", "measurement": "inhibition", "result": "71.4%"}
{"Structure (SMILES)": "CC1(C)S[C@@H]2[C@H](NC(=O)[C@H](N)c3ccccc3)C(=O)N2[C@H]1C(=O)O", "target or system": "Streptococcus pneumoniae", "test": "microbial growth", "setting": "clinical isolate", "measurement": "MIC90", "result": "4 µg/mL"}
{"Structure (SMILES)": "CC1(C)C[C@H]2[C@H]1CC[C@]1(C)CCC[C@@]2(n2cc(C(=O)NCCN)nn2)C1", "target or system": "HT-29", "test": "cell growth or viability, CCK-8", "setting": "50 µM", "measurement": "inhibition", "result": "78.3%"}
{"Structure (SMILES)": "CCCS(=O)(=O)Oc1ccc(C=NNC(=O)CSc2nc3ccc(Cl)cc3c(=O)n2-c2ccccc2)cc1", "target or system": "Klebsiella pneumoniae", "test": "microbial growth, well diffusion", "setting": "20 µg/mL", "measurement": "inhibition zone", "result": "3 mm"}
{"Structure (SMILES)": "CC1(C)C[C@H]2[C@H]1CC[C@]1(C)CCC[C@@]2(n2cc(CN3CCOCC3)nn2)C1", "target or system": "HT-29", "test": "cell growth or viability, CCK-8", "setting": "10 µM", "measurement": "inhibition", "result": "< 50%"}
{"Structure (SMILES)": "CN(C)c1ccc(C=Nn2c(-c3ccccc3)nc3ccc(Cl)cc3c2=O)cc1", "target or system": "LLC-PK1", "test": "cell growth or viability, MTT", "setting": "72 h", "measurement": "IC50", "result": "62.8 µM"}
{"Structure (SMILES)": "CCCS(=O)(=O)Oc1ccc(C=NNC(=O)CSc2nc3ccc(Cl)cc3c(=O)n2-c2ccccc2)cc1OC", "target or system": "Klebsiella pneumoniae", "test": "microbial growth, well diffusion", "setting": "20 µg/mL", "measurement": "inhibition zone", "result": "2 mm"}
{"Structure (SMILES)": "CC1(C)C[C@H]2[C@H]1CC[C@]1(C)CCC[C@@]2(n2cc(C(=O)O)nn2)C1", "target or system": "HT-29", "test": "cell growth or viability, CCK-8", "setting": "50 µM", "measurement": "inhibition", "result": "32.3%"}
{"Structure (SMILES)": "COc1ccc(C=NNC(=O)CSc2nc3ccc(Cl)cc3c(=O)n2-c2ccccc2)cc1OS(C)(=O)=O", "target or system": "Klebsiella pneumoniae", "test": "microbial growth, well diffusion", "setting": "20 µg/mL", "measurement": "inhibition zone", "result": "3 mm"}
{"Structure (SMILES)": "CC1(C)C[C@H]2[C@H]1CC[C@]1(C)CCC[C@@]2(NS(=O)(=O)c2ccc(OC(F)(F)F)cc2)C1", "target or system": "HT-29", "test": "cell growth or viability, CCK-8", "setting": "50 µM", "measurement": "inhibition", "result": "75.9%"}
